Source: ChEMBL document CHEMBL1817648, “Synthesis and in vitro antibacterial activity of a series of novel gatifloxacin derivatives” (Eur J Med Chem, 2011)
Converted amounts (≈) assume the structure as drawn.

Legend:
Klebsiella pneumoniae [1] = assay: Antibacterial activity against Klebsiella pneumoniae 09-23 after 18 to 24 hrs by NCCLS M100-S11 two fold serial dilution method; type: functional
Escherichia coli [2] = assay: Antibacterial activity against Escherichia coli 08-22 after 18 to 24 hrs by NCCLS M100-S11 two fold serial dilution method; type: functional
Pseudomonas aeruginosa [3] = assay: Antibacterial activity against Pseudomonas aeruginosa 09-32 after 18 to 24 hrs by NCCLS M100-S11 two fold serial dilution method; type: functional
[4] = Cytotoxicity against african green monkey Vero cells after 72 hrs by MTT assay; type: cell-based; conditions: chlorocebus sabaeus
Summary of the method: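 Vero cells were kept in Minimum Essential Medium with Earle's salts plus 10% fetal bovine serum at 37 °C under 5% CO₂. Cells were seeded at 1 × 10⁴ per well and allowed to recover 24 h. Medium was then replaced with assay medium containing compound or no drug, and cells were exposed for 72 h. CC₅₀ is the 50% cellular cytotoxic concentration.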

[5] = tested on: Staphylococcus epidermidis; assay: Antibacterial activity against methicillin-sensitive Staphylococcus epidermidis 09-3 after 18 to 24 hrs by NCCLS M100-S11 two fold serial dilution method; type: functional
Summary of the method: (§1)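 Two-fold serial dilution in agar medium. MIC read as the lowest concentration giving complete inhibition of bacterial growth after incubation at 35 °C for 18–24 h.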

[6] = tested on: Staphylococcus epidermidis; assay: Antibacterial activity against methicillin-sensitive Staphylococcus epidermidis 09-6 after 18 to 24 hrs by NCCLS M100-S11 two fold serial dilution method; type: functional; summary of the method: as §1
[7] = tested on: Staphylococcus epidermidis; assay: Antibacterial activity against methicillin-resistant Staphylococcus epidermidis 09-4 after 18 to 24 hrs by NCCLS M100-S11 two fold serial dilution method; type: functional; summary of the method: as §1
Klebsiella pneumoniae [8] = assay: Antibacterial activity against Klebsiella pneumoniae 09-22 after 18 to 24 hrs by NCCLS M100-S11 two fold serial dilution method; type: functional
Enterococcus faecium [9] = assay: Antibacterial activity against Enterococcus faecium 08-2 after 18 to 24 hrs by NCCLS M100-S11 two fold serial dilution method; type: functional
Pseudomonas aeruginosa [10] = assay: Antibacterial activity against Pseudomonas aeruginosa ATCC 27853 after 18 to 24 hrs by NCCLS M100-S11 two fold serial dilution method; type: functional
Enterococcus faecalis [11] = assay: Antibacterial activity against Enterococcus faecalis 08-10 after 18 to 24 hrs by NCCLS M100-S11 two fold serial dilution method; type: functional
Escherichia coli [12] = assay: Antibacterial activity against Escherichia coli ATCC 25922 after 18 to 24 hrs by NCCLS M100-S11 two fold serial dilution method; type: functional; conditions: ATCC25922
Staphylococcus aureus [13] = assay: Antibacterial activity against methicillin-sensitive Staphylococcus aureus 08-1 after 18 to 24 hrs by NCCLS M100-S11 two fold serial dilution method; type: functional
Staphylococcus aureus [14] = assay: Antibacterial activity against methicillin-resistant Staphylococcus aureus 08-1 after 18 to 24 hrs by NCCLS M100-S11 two fold serial dilution method; type: functional; summary of the method: as §1
Enterococcus faecalis [15] = assay: Antibacterial activity against Enterococcus faecalis 08-12 after 18 to 24 hrs by NCCLS M100-S11 two fold serial dilution method; type: functional
Streptococcus pneumoniae [16] = assay: Antibacterial activity against Streptococcus pneumoniae 08-2 after 18 to 24 hrs by NCCLS M100-S11 two fold serial dilution method; type: functional
Escherichia coli [17] = assay: Antibacterial activity against Escherichia coli 08-21 after 18 to 24 hrs by NCCLS M100-S11 two fold serial dilution method; type: functional
Staphylococcus aureus [18] = assay: Antibacterial activity against Staphylococcus aureus ATCC 25923 after 18 to 24 hrs by NCCLS M100-S11 two fold serial dilution method; type: functional; conditions: ATCC25923
Pseudomonas aeruginosa [19] = assay: Antibacterial activity against Pseudomonas aeruginosa 09-33 after 18 to 24 hrs by NCCLS M100-S11 two fold serial dilution method; type: functional
Enterococcus faecium [20] = assay: Antibacterial activity against Enterococcus faecium 08-7 after 18 to 24 hrs by NCCLS M100-S11 two fold serial dilution method; type: functional
Streptococcus pneumoniae [21] = assay: Antibacterial activity against Streptococcus pneumoniae 08-4 after 18 to 24 hrs by NCCLS M100-S11 two fold serial dilution method; type: functional
Pseudomonas aeruginosa [22] = assay: Antibacterial activity against Pseudomonas aeruginosa 09-34 after 18 to 24 hrs by NCCLS M100-S11 two fold serial dilution method; type: functional

Structure (SMILES) | MIC (Klebsiella pneumoniae [1]) | MIC (Escherichia coli [2]) | MIC (Pseudomonas aeruginosa [3]) | MIC [5] | MIC [6] | MIC [7] | MIC (Klebsiella pneumoniae [8]) | MIC (Enterococcus faecium [9]) | MIC (Pseudomonas aeruginosa [10]) | MIC (Enterococcus faecalis [11]) | MIC (Escherichia coli [12]) | MIC (Staphylococcus aureus [13]) | MIC (Staphylococcus aureus [14]) | MIC (Enterococcus faecalis [15]) | MIC (Streptococcus pneumoniae [16]) | MIC (Escherichia coli [17]) | MIC (Staphylococcus aureus [18]) | MIC (Pseudomonas aeruginosa [19]) | MIC (Enterococcus faecium [20]) | MIC (Streptococcus pneumoniae [21]) | other results
COc1c(N2CCN(CC/C(C)=N/NC(N)=O)C(C)C2)c(F)cc2c(=O)c(C(=O)O)cn(C3CC3)c12 (stereo not given) | 2 µg/mL (≈ 3.98 µM) | 4 µg/mL (≈ 7.96 µM) | 0.25 µg/mL (≈ 0.497 µM) | 0.25 µg/mL (≈ 0.497 µM) | 0.25 µg/mL (≈ 0.497 µM) | 1 µg/mL (≈ 1.99 µM) | 1 µg/mL (≈ 1.99 µM) | 8 µg/mL (≈ 15.9 µM) | 4 µg/mL (≈ 7.96 µM) | 8 µg/mL (≈ 15.9 µM) | 2 µg/mL (≈ 3.98 µM) | 1 µg/mL (≈ 1.99 µM) | 2 µg/mL (≈ 3.98 µM) | 8 µg/mL (≈ 15.9 µM) | 8 µg/mL (≈ 15.9 µM) | 8 µg/mL (≈ 15.9 µM) | 0.5 µg/mL (≈ 0.995 µM) | 16 µg/mL (≈ 31.8 µM) | 8 µg/mL (≈ 15.9 µM) | 2 µg/mL (≈ 3.98 µM) | CC50 at 72 h [4]: 31.2 µg/mL (≈ 62.2 µM); MIC (Pseudomonas aeruginosa [22]): 2 µg/mL (≈ 3.98 µM)
COc1c(N2CCN(C/C(C)=N/NC(C)=O)C(C)C2)c(F)cc2c(=O)c(C(=O)O)cn(C3CC3)c12 (stereo not given) | 4 µg/mL (≈ 8.2 µM) | 16 µg/mL (≈ 32.8 µM) | 0.25 µg/mL (≈ 0.513 µM) | 0.25 µg/mL (≈ 0.513 µM) | 0.25 µg/mL (≈ 0.513 µM) | 0.25 µg/mL (≈ 0.513 µM) | 0.25 µg/mL (≈ 0.513 µM) | 16 µg/mL (≈ 32.8 µM) | 4 µg/mL (≈ 8.2 µM) | 16 µg/mL (≈ 32.8 µM) | 8 µg/mL (≈ 16.4 µM) | 0.25 µg/mL (≈ 0.513 µM) | 0.25 µg/mL (≈ 0.513 µM) | 16 µg/mL (≈ 32.8 µM) | 8 µg/mL (≈ 16.4 µM) | 16 µg/mL (≈ 32.8 µM) | 0.25 µg/mL (≈ 0.513 µM) | 64 µg/mL (≈ 131 µM) | 16 µg/mL (≈ 32.8 µM) | 0.25 µg/mL (≈ 0.513 µM) | CC50 at 72 h [4]: 707 µg/mL (≈ 1450 µM); MIC (Pseudomonas aeruginosa [22]): 2 µg/mL (≈ 4.1 µM)
CCOC(=O)CCN1CCN(c2c(F)cc3c(=O)c(C(=O)O)cn(C4CC4)c3c2OC)CC1C (stereo not given) | > 128 µg/mL | > 128 µg/mL | > 128 µg/mL | > 128 µg/mL | > 128 µg/mL | > 128 µg/mL | > 128 µg/mL | > 128 µg/mL | 128 µg/mL (≈ 269 µM) | > 128 µg/mL | 128 µg/mL (≈ 269 µM) | > 128 µg/mL | – | > 128 µg/mL | > 128 µg/mL | > 128 µg/mL | 128 µg/mL (≈ 269 µM) | > 128 µg/mL | > 128 µg/mL | > 128 µg/mL | MIC (Pseudomonas aeruginosa [22]): > 128 µg/mL
COc1c(N2CCN(CCC#N)C(C)C2)c(F)cc2c(=O)c(C(=O)O)cn(C3CC3)c12 (stereo not given) | 32 µg/mL (≈ 74.7 µM) | 64 µg/mL (≈ 149 µM) | 4 µg/mL (≈ 9.34 µM) | 0.25 µg/mL (≈ 0.583 µM) | 2 µg/mL (≈ 4.67 µM) | 2 µg/mL (≈ 4.67 µM) | 32 µg/mL (≈ 74.7 µM) | 32 µg/mL (≈ 74.7 µM) | 8 µg/mL (≈ 18.7 µM) | 64 µg/mL (≈ 149 µM) | 16 µg/mL (≈ 37.3 µM) | 4 µg/mL (≈ 9.34 µM) | 4 µg/mL (≈ 9.34 µM) | 32 µg/mL (≈ 74.7 µM) | 32 µg/mL (≈ 74.7 µM) | 32 µg/mL (≈ 74.7 µM) | 2 µg/mL (≈ 4.67 µM) | 128 µg/mL (≈ 299 µM) | 32 µg/mL (≈ 74.7 µM) | 4 µg/mL (≈ 9.34 µM) | CC50 at 72 h [4]: 500 µg/mL (≈ 1170 µM); MIC (Pseudomonas aeruginosa [22]): 16 µg/mL (≈ 37.3 µM)
CO/N=C(\C)CCN1CCN(c2c(F)cc3c(=O)c(C(=O)O)cn(C4CC4)c3c2OC)CC1C (stereo not given) | > 128 µg/mL | > 128 µg/mL | 128 µg/mL (≈ 270 µM) | 0.5 µg/mL (≈ 1.05 µM) | 1 µg/mL (≈ 2.11 µM) | 2 µg/mL (≈ 4.21 µM) | > 128 µg/mL | > 128 µg/mL | 128 µg/mL (≈ 270 µM) | > 128 µg/mL | 128 µg/mL (≈ 270 µM) | 2 µg/mL (≈ 4.21 µM) | > 128 µg/mL | > 128 µg/mL | > 128 µg/mL | > 128 µg/mL | 0.5 µg/mL (≈ 1.05 µM) | > 128 µg/mL | > 128 µg/mL | > 128 µg/mL | CC50 at 72 h [4]: 157 µg/mL (≈ 332 µM); MIC (Pseudomonas aeruginosa [22]): > 128 µg/mL
C[C@H]1COc2c(N3CCN(C)CC3)c(F)cc3c(=O)c(C(=O)O)cn1c23.C[C@H]1COc2c(N3CCN(C)CC3)c(F)cc3c(=O)c(C(=O)O)cn1c23.O [LEVOFLOXACIN] | 8 µg/mL | 4 µg/mL | 16 µg/mL | 0.06 µg/mL | 2 µg/mL | 0.5 µg/mL | 16 µg/mL | 4 µg/mL | – | 8 µg/mL | 2 µg/mL | 0.25 µg/mL | 0.06 µg/mL | 8 µg/mL | – | 8 µg/mL | 0.25 µg/mL | 8 µg/mL | 8 µg/mL | – | –
